Reference: ChEMBL document CHEMBL1137658, “Effect of caspofungin on metabolite profiles of Aspergillus species determined by nuclear magnetic resonance spectroscopy” (2007)
Values after ≈ are worked out from the molar mass of the structure shown.

Key:
[1] = system: Aspergillus terreus; assay: Antifungal activity against Aspergillus terreus isolate 04-188-2548 after 48 hrs by broth microdilution method; type: functional; conditions: isolate 04-188-2548, 48 h
[2] = system: Aspergillus niger; assay: Antifungal activity against Aspergillus niger isolate 05-290-2479 after 48 hrs by broth microdilution method; type: functional; conditions: isolate 05-290-2479, 48 h
Procedure, shortened: (§1)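 Modified CLSI M38-A broth microdilution in RPMI 1640 with l-glutamine, 2% glucose (not 0.2%), MOPS pH 7. Serial drug dilutions 0.03125 to 16 μg/ml in microtiter plates stored at −70°C up to 3 weeks. Run in duplicate. MIC = lowest concentration completely inhibiting visible growth.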

[3] = system: Aspergillus niger; assay: Antifungal activity against Aspergillus niger isolate 05-112-3701 after 48 hrs by broth microdilution method; type: functional; conditions: isolate 05-112-3701, 48 h
Procedure, shortened: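 CLSI M38-A broth microdilution, modified to use RPMI 1640 with 2% glucose (instead of 0.2%), 0.3 g/liter l-glutamine and 0.165 M MOPS at pH 7. Drug twofold dilutions 0.03125–16 μg/ml. Run in duplicate. MIC is the lowest concentration with no visible growth. For the lipopeptide, MEC is read at 48 h as the lowest concentration giving aberrant hyphae under an inverted microscope.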

[4] = system: Aspergillus nidulans; assay: Antifungal activity against Aspergillus nidulans isolate 05-326-1785 after 72 hrs by broth microdilution method; type: functional; conditions: isolate 05-326-1785, 72 h; procedure, shortened: as §1
[5] = system: Aspergillus nidulans; assay: Antifungal activity against Aspergillus nidulans isolate 00-202661 after 72 hrs by broth microdilution method; type: functional; conditions: isolate 00-202661, 72 h; procedure, shortened: as §1
[6] = system: Aspergillus flavus; assay: Antifungal activity against Aspergillus flavus ATCC 204304 after 48 hrs by broth microdilution method; type: functional; conditions: ATCC 204304, 48 h; procedure, shortened: as §1
[7] = system: Aspergillus flavus; assay: Antifungal activity against Aspergillus flavus isolate 05-314-1100 after 48 hrs by broth microdilution method; type: functional; conditions: isolate 05-314-1100, 48 h
[8] = system: Aspergillus fumigatus; assay: Inhibition of metabolite production in Aspergillus fumigatus ATCC 204305 assessed as lowest drug concentration required to inhibit 50% fungal metabolite production after 72 hrs in presence of 2 % glucose by NMR spectroscopy; type: functional
Procedure, shortened: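 Caspofungin dilutions with A. fumigatus ATCC 204305 in RPMI 1640-2% glucose-MOPS, incubated 72 h. ¹H NMR of medium. MEP = lowest concentration giving ≥50% fall in malate, glycine betaine or fumarate peak areas.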

[9] = system: Aspergillus terreus; assay: Inhibition of metabolite production in Aspergillus terreus isolate 06-059-2428 assessed as lowest drug concentration required to inhibit 50% ethanol production after 48 hrs in presence of 2 % glucose by NMR spectroscopy; type: functional
Procedure, shortened: (§2)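 Cultures grown in RPMI 1640-2% glucose-MOPS with drug series, 48 h. Culture media analysed by 600-MHz ¹H NMR. MEP taken from stack plots and peak integrals of resolved resonances, as lowest drug concentration suppressing nutrient use or metabolite production by ≥50%. Alternative MEP: lowest concentration raising fumarate >50%.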

[10] = system: Aspergillus terreus; assay: Inhibition of metabolite production in Aspergillus terreus isolate 04-188-2548 assessed as lowest drug concentration required to inhibit 50% ethanol, fumarate, malate production after 48 hrs in presence of 2 % glucose by NMR spectroscopy; type: functional; procedure, shortened: as §2
[11] = system: Aspergillus niger; assay: Inhibition of metabolite production in Aspergillus niger isolate 05-112-3701 assessed as lowest drug concentration required to inhibit 50% citrate production after 48 hrs in presence of 2 % glucose by NMR spectroscopy; type: functional; procedure, shortened: as §2
[12] = system: Aspergillus nidulans; assay: Inhibition of metabolite production in Aspergillus nidulans isolate 05-326-1785 assessed as lowest drug concentration required to inhibit 50% fumarate production after 72 hrs in presence of 2 % glucose by NMR spectroscopy; type: functional
Procedure, shortened: (§3)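 A. nidulans grows slowly, so spectra were recorded after 72 h incubation in RPMI 1640-2% glucose-MOPS with drug dilutions. 600-MHz ¹H NMR of culture medium. Fumarate peak integrals plotted against drug concentration. MEP = lowest concentration with ≥50% fall in fumarate.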

[13] = system: Aspergillus nidulans; assay: Inhibition of metabolite production in Aspergillus nidulans isolate 00-202661 assessed as lowest drug concentration required to inhibit 50% fumarate production after 72 hrs in presence of 2 % glucose by NMR spectroscopy; type: functional; procedure, shortened: as §3
[14] = system: Aspergillus flavus; assay: Inhibition of metabolite production in Aspergillus flavus ATCC 204304 assessed as lowest drug concentration required to inhibit 50% fumarate, malate production after 48 hrs in presence of 2 % glucose by NMR spectroscopy; type: functional; procedure, shortened: as §2
[15] = system: Aspergillus flavus; assay: Inhibition of metabolite production in isolate Aspergillus flavus 05-314-1100 assessed as lowest drug concentration required to inhibit 50% fumarate, malate production after 48 hrs in presence of 2 % glucose by NMR spectroscopy; type: functional, isolate  05-314-1100; procedure, shortened: as §2
[16] = system: Aspergillus flavus; assay: Increase in metabolite production in Aspergillus flavus isolate 05-314-1100 assessed as lowest drug concentration required to increase >50% fumarate production after 48 hrs in presence of 2 % glucose by NMR spectroscopy; type: functional; procedure, shortened: as §2
[17] = system: Aspergillus niger; assay: Inhibition of metabolite production in Aspergillus niger isolate 05-290-2479 assessed as lowest drug concentration required to inhibit 50% citrate production after 48 hrs in presence of 2 % glucose by NMR spectroscopy; type: functional; procedure, shortened: as §2
[18] = system: Aspergillus fumigatus; assay: Inhibition of metabolite production in Aspergillus fumigatus ATCC 204305 assessed as lowest drug concentration required to inhibit 50% glycine betain, fumarate, malate production after 48 hrs in presence of 2 % glucose by NMR spectroscopy; type: functional; procedure, shortened: as §2
[19] = system: Aspergillus fumigatus; assay: Inhibition of metabolite production in Aspergillus fumigatus isolate 06-067-1639 assessed as lowest drug concentration required to inhibit 50% glycine betaine, fumarate, malate production after 48 hrs in presence of 2 % glucose by NMR spectroscopy; type: functional; procedure, shortened: as §2
[20] = system: Aspergillus terreus; assay: Antifungal activity against Aspergillus terreus isolate 06-059-2428 after 48 hrs by broth microdilution method; type: functional; conditions: isolate 06-059-2428, 48 h; procedure, shortened: as §1
[21] = system: Aspergillus fumigatus; assay: microbe, parasite or virus in culture; conditions: isolate 06-067-1639, 48 h
[22] = system: Aspergillus fumigatus; assay: microbe, parasite or virus in culture; conditions: ATCC 204305, 48 h
[23] = system: Aspergillus fumigatus; assay: microbe, parasite or virus in culture; conditions: ATCC 204305, 72 h

Which results are given for `C[C@@H]1[C@H](O)[C@@H](C)/C=C/C=C/C=C/C=C/C=C/C=C/C=C/[C@H](O[C@@H]2O[C@H](C)[C@@H](O)[C@H](N)[C@@H]2O)C[C@@H]2O[C@](O)(C[C@@H](O)C[C@@H](O)[C@H](O)CC[C@@H](O)C[C@@H](O)CC(=O)O[C@H]1C)C[C@H](O)[C@H]2C(=O)O` [AMPHOTERICIN B]?
MIC [1]: 2 µg/mL (≈ 2.16 µM); MIC [2]: 0.25 µg/mL (≈ 0.271 µM); MIC [3]: 0.5 µg/mL (≈ 0.541 µM); MIC [4]: 0.5 µg/mL (≈ 0.541 µM); MIC [5]: 1 µg/mL (≈ 1.08 µM); MIC [6]: 8 µg/mL (≈ 8.66 µM); MIC [7]: 4 µg/mL (≈ 4.33 µM); Activity [8]: 1 µg/mL; Activity [9]: 0.06 µg/mL; Activity [10]: 2 µg/mL; Activity [11]: 0.25 µg/mL; Activity [12]: 0.5 µg/mL; Activity [13]: 0.25 µg/mL; Activity [14]: 2 µg/mL; Activity [15]: 2 µg/mL; Activity [16]: 0.06 µg/mL; Activity [17]: 0.125 µg/mL; Activity [18]: 0.25 µg/mL; Activity [19]: 0.5 µg/mL; MIC [20]: 1 µg/mL (≈ 1.08 µM); MIC [21]: 1 µg/mL (≈ 1.08 µM); MIC [22]: 1 µg/mL (≈ 1.08 µM); MIC [23]: 1 µg/mL (≈ 1.08 µM)
